Activity calls are given as the source filed them.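 The calls were made as follows: active = growth inhibition above a set limit, 3 SD over mean compound inhibition, in both replicates (cut at about 43% in these data); inconclusive = above the limit in only one replicate; inactive = at or below the limit in both replicates.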

The experiment can be described thus: S. cerevisiae growth inhibition in restrictive medium, OD615, pilot screen, restrictive growth control, yeast lifespan reduction project (AID 706).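 Also: modified DeaD lifespan yeast strain shifted to restrictive glucose medium.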 As to conditions: OD615, 48 h, at 10 µM, hits give high values. Summed up: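 material = engineered S. cerevisiae DeaD strain | medium = glucose-based CSMM-D restrictive medium | times = 4 h pre-incubation, 48 h exposure at 30 °C | technique = OD615 absorbance reading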
On to `COc1cccc(C2=NOC(C(=O)N3CCN(c4ccccc4)CC3)C2)c1OC` (stereo unspecified), for which the growth inhibition was -5.35% (inactive).
As for `O=C(Nc1ccc2c(c1)OCO2)c1ccc(CN2CCOCC2)cc1`, the growth inhibition is -16.3% (inactive).
Under `O=C(Cn1nc(Cc2ccncc2)c2ccccc2c1=O)N1CCc2ccccc2C1` stands 3.79% (inactive); under `CCOCCCNC(=O)c1ccc2c(c1)N(Cc1ccccc1)C(=O)CS2=O` (stereo unspecified), 6.05% (inactive); under `CS(=O)(=O)Nc1ccccc1C(=O)O`, -1.03% (inactive).
In the case of `CCOC(=O)N1CCC(Nc2ncnc3c2cnn3-c2ccc(C)cc2C)CC1`, the growth inhibition is -2.8% (inactive).
For the compound `CC1(C)C(c2ccccc2)=NC(c2ccccc2)N1O` (stereo unspecified), the growth inhibition is -4.8% (inactive).
Under `O=C(CS(=O)(=O)Cc1ccccc1)Nc1nc2ccccc2s1` stands -17.7% (inactive); under `CCOC(=O)N1CCN(C(=O)COc2ccc(S(=O)(=O)NC(C)C)cc2)CC1`, -20.2% (inactive).
To `COc1ccc(N2CCN(CCNC(=O)CCS(=O)(=O)c3cccc4nsnc34)CC2)cc1` belongs 4.11% (inactive); to `COc1cccc(C2CC(=O)Nc3c2c(=O)n(C)c(=O)n3C)c1OC` (stereo unspecified), -1.43% (inactive); to `CCN1C(=O)c2ccccc2S(=O)c2ccc(C(=O)NC3CC3)cc21` (stereo unspecified), 1.4% (inactive).
For `CCOC(=O)CCc1c(C)nc2cc(-c3ccc(F)cc3)[nH]n2c1=O`, the growth inhibition was -4.2% (inactive).
To `CCC(C)(C(=O)NC1CCCC1)N(Cc1cccs1)C(C)=O` (stereo unspecified) belongs -23.3% (inactive).
Under `COc1ccccc1NC(=O)C1(C)Cc2ccccc2C(=O)O1` (stereo unspecified) stands 5.93% (inactive); under `COC(=O)c1sc(NC(=O)COc2ccccc2OC)nc1C`, -0.995% (inactive).

Source of the values: PubChem BioAssay.
